Active and inactive are the calls of the source. The calls are words filed in the database; no cut-off is given here.
Tested on: not listed separately
Assay: Antioxidant activity assessed as radical scavenging activity in FMLP-stimulated human PMNC by chemiluminescence assay
Format: functional
In short: (§1)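 Human PMNs in HBSS (5 × 10⁶ cells/ml) preincubated 30 min at 37 °C with luminol (0.2 mM, as added) and test solution (ethanol stock diluted in HBSS). Stimulated with FMLP (0.5 μM, as added). Luminol-enhanced chemiluminescence recorded in cpm for 15 min at 37 °C. Area under the curve expressed as % of compound-free control; five measurements per concentration, averaged. Quercetin served as positive control.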

IC50 [nM]	SMILES
250	C[C@@H]1O[C@@H](O[C@H]2[C@H](Oc3c(-c4ccc(O)c(O)c4)oc4cc(O[C@@H]5O[C@H](CO)[C@@H](O)[C@H](O)[C@H]5O)cc(O)c4c3=O)OC[C@H](O)[C@@H]2O)[C@H](O)[C@H](O)[C@H]1O [CALABRICOSIDE A]
300	C[C@@H]1O[C@@H](O[C@H]2[C@H](Oc3c(-c4ccc(O)c(O)c4)oc4cc(O[C@@H]5O[C@H](CO)[C@@H](O)[C@H](O)[C@H]5O)cc(O)c4c3=O)OC[C@H](O)[C@@H]2O)[C@H](O)[C@H](O)[C@H]1OC(=O)/C=C/c1ccc(O)c(O)c1 [CALABRICOSIDE B]

SMILES	IC50 [nM]
O=c1c(O)c(-c2ccc(O)c(O)c2)oc2cc(O)cc(O)c12 [QUERCETIN]	500

Organism: Homo sapiens
Assay: Antioxidant activity assessed as radical scavenging activity in FMLP-stimulated human PMNC up to 30 uM by chemiluminescence assay
Format: functional
In short: as §1

SMILES	Activity
CSC(=O)OCC1=C[C@@H]2OC(=O)C3=CO[C@@H](O[C@@H]4O[C@H](CO)[C@@H](O)[C@H](O)[C@H]4O)[C@H]1[C@@H]32	inactive
O=C1O[C@H]2C=C(CO)[C@H]3[C@H](O[C@@H]4O[C@H](CO)[C@@H](O)[C@H](O)[C@H]4O)OC=C1[C@H]32	inactive
CSC(=O)OCC1=C[C@H](O)[C@H]2C(C(=O)O)=CO[C@@H](O[C@@H]3O[C@@H](CO)[C@@H](O)[C@@H](O)[C@H]3O)[C@H]12	inactive
O=C(O)C1=CO[C@@H](O[C@@H]2O[C@H](CO)[C@@H](O)[C@H](O)[C@H]2O)[C@@H]2C(CO)=C[C@@H](O)[C@H]12	inactive
COc1cc([C@H]2OC[C@H]3[C@@H]2CO[C@@H]3c2cc(OC)c(O[C@@H]3O[C@H](CO)[C@@H](O)[C@H](O)[C@H]3O)c(OC)c2)cc(OC)c1O[C@@H]1O[C@H](CO)[C@@H](O)[C@H](O)[C@H]1O	inactive
CC(=O)OCC1=C[C@@H]2OC(=O)C3=CO[C@@H](O[C@@H]4O[C@H](CO)[C@@H](O)[C@H](O)[C@H]4O)[C@H]1[C@@H]32	inactive
O=C(O)C1=CO[C@@H](O[C@@H]2O[C@H](CO)[C@@H](O)[C@H](O)[C@H]2O)[C@@H]2C(CO)=CC[C@H]12	inactive
CC(=O)OCC1=C[C@H](O)[C@@H]2C(C(=O)O)=CO[C@@H](O[C@H]3O[C@@H](CO)[C@H](O)[C@@H](O)[C@@H]3O)[C@H]12	inactive
COc1cc(C[C@H]2CO[C@@H](c3ccc(O[C@@H]4O[C@H](CO)[C@@H](O)[C@H](O)[C@H]4O)c(OC)c3)[C@H]2CO)ccc1O[C@@H]1O[C@H](CO)[C@@H](O)[C@H](O)[C@H]1O	inactive

Reference: ChEMBL document CHEMBL1155733, “Flavonoid, iridoid, and lignan glycosides from Putoria calabrica” (J Nat Prod, 2001)
